The conditions of data set [1]: cited from earlier work.
Data set [2] concerns amyloid-β plaques and neurofibrillary tangles. Particulars: AD patients; cited from earlier work.
For a further data set, the target named is amyloid-β (Homo sapiens, UniProt P05067). The data set is described as follows: Human PET, DVR by reference Logan with cerebellum as reference. Type of data set: in vivo. Particulars: for DVR (mean ± SD), anterior cingulate cortex / DVR (mean ± SD), grey matter / DVR (mean ± SD), hippocampus / DVR (mean ± SD), lateral temporal cortex / DVR (mean ± SD), parietal cortex / DVR (mean ± SD), posterior cingulate cortex / DVR (mean ± SD), prefrontal cortex / DVR (mean ± SD), white matter: refLogan. Summed up:
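IV bolus [11C]radioligands in controls and AD patients; ROIs manually drawn on 1.5-T T1 MRI, cortical ROIs restricted to segmented grey matter. Reference Logan used cerebellar cortex (white matter and vermis excluded) as reference. Six linear-phase frames: 13–45 min for AZD2995, 30–60 min for AZD2184. DVR = target/cerebellum V T. Groups compared by Mann–Whitney U (p < 0.05) and pooled-SD effect size.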

Data set [3] in a line: Brain time-activity curves in human PET. Type of data set: in vivo. Particulars: after intravenous injection. Summed up: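 [11C]radioligand in sterile disodium phosphate-buffered saline (pH 7.4), filtered, given as an IV bolus to control subjects and mild–moderate AD patients. Dose for the AZD2995 radioligand was 410 ± 18 MBq (620 ± 486 GBq/μmol). List-mode PET ran 93 min (38 frames), with PSF-modelled iterative reconstruction. Brain radioactivity was expressed as percent injected activity over time.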

The target in data set [4] is synthetic Aβ(1-40) amyloid fibrils (Homo sapiens, UniProt P05067). The data set is described as follows: Competition binding against [3H]PIB on Aβ. The note with it: [3H]PIB 3 nM, Aβ(1-40) fibrils.
Sequence of synthetic Aβ(1-40) amyloid fibrils (P05067 672-711): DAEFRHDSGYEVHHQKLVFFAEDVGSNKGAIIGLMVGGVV
The target in a further data set is Aβ(1-42) amyloid fibrils (Homo sapiens, UniProt P05067). The data set is described as follows: Competition binding against [3H]PIB on Aβ. Particulars: [3H]PIB 3 nM, Aβ(1-42) fibrils.
Sequence of Aβ(1-42) amyloid fibrils (P05067 672-713): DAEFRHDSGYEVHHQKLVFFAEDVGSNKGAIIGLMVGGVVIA
A further data set has as its system amyloid-β plaques. The data set is described as follows: In vitro autoradiography on human AD brain sections. The data set is classed as binding. Particulars: white matter. Put shortly:
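Cryo-cut 10 μm post-mortem AD cortical sections preincubated in 50 mM Tris (pH 7.4) at room temperature, then 30 min with 3 nM [3H]ligand in Tris buffer. Optical densities (digital light units/mm²) read in grey and white matter ROIs. Subcortical white matter signal taken as nonspecific binding. Signal-to-noise = (grey − white)/white.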

Setting [5] is: AD patients vs control subjects, DVR.
[6] abbreviates: read-out: IC50, inhibition of [3H]PIB binding.

Results on 5 compounds are retold here after paper PMC3590405 (European Journal of Nuclear Medicine and Molecular Imaging, 2013).

Broadly, the logD is the decadic logarithm of the distribution of all forms, ionised or not, between an organic phase and buffer at a given pH. By IC50 is commonly meant the concentration needed to halve the response being measured.

Sequence of amyloid-β (P05067 672-711 limits assumed): as the sequence (P05067 672-711) above

Take `CNc1ccc(-c2nc3ccc(O)cc3s2)cn1` [AZD2184]: in data set [1], the logD is 1.8.
On to `CC(=C(C#N)C#N)c1ccc2cc(N(C)CC[18F])ccc2c1` [[^18F]FDDNP], for which the “specific binding signal compared to other amyloid radioligands” value in data set [2] is recorded as “ninefold lower”.
For `[11CH3]Nc1ccc(-c2nc3ccc(O)cc3s2)cn1` [[^11C]AZD2184], on amyloid-β (setting [5]), the “Effect size, anterior cingulate cortex” value is 8.52; the “Effect size, grey matter” value came to 4.89; the “Effect size, hippocampus” value stood at 1.73; the “Effect size, lateral temporal cortex” value turned out to be 5.00. At amyloid-β (setting [5]), the “Effect size, parietal cortex” value turned out to be 5.26; the “Effect size, posterior cingulate cortex” value is given as 6.34; the “Effect size, prefrontal cortex” value was 5.82; the “Effect size, white matter” value is given as 2.67. For the same compound, at amyloid-β (AD patients), the “DVR (mean ± SD), anterior cingulate cortex” value came out at 1.97 ± 0.15; the “DVR (mean ± SD), grey matter” value worked out at 1.72 ± 0.17; the “DVR (mean ± SD), hippocampus” value is 1.11 ± 0.10; the “DVR (mean ± SD), lateral temporal cortex” value amounted to 1.94 ± 0.22. For the same compound, on amyloid-β (AD patients), the “DVR (mean ± SD), parietal cortex” value stood at 2.07 ± 0.25; the “DVR (mean ± SD), posterior cingulate cortex” value is recorded as 2.10 ± 0.18; the “DVR (mean ± SD), prefrontal cortex” value is reported as 2.13 ± 0.23; the “DVR (mean ± SD), white matter” value is recorded as 1.25 ± 0.05. Moreover, at amyloid-β (control subjects), the “DVR (mean ± SD), anterior cingulate cortex” value amounted to 0.92 ± 0.02; the “DVR (mean ± SD), grey matter” value is on record as 1.05 ± 0.05; the “DVR (mean ± SD), hippocampus” value was determined as 0.95 ± 0.08; the “DVR (mean ± SD), lateral temporal cortex” value worked out at 1.03 ± 0.05. Further, at amyloid-β (control subjects), the “DVR (mean ± SD), parietal cortex” value worked out at 1.04 ± 0.04; the “DVR (mean ± SD), posterior cingulate cortex” value is on record as 1.17 ± 0.02; the “DVR (mean ± SD), prefrontal cortex” value is listed as 1.04 ± 0.04; the “DVR (mean ± SD), white matter” value was 1.08 ± 0.13. Further, in data set [3], the “time to peak of total radioactivity in brain” value is given as “at the same time”. For the same compound, the “radioactivity in the brain at peak” value in data set [3] (% of injected radioactivity) is on record as 3.0–3.5%.
On to `CNc1ccc(-c2nc3ccc(O)cc3o2)cn1` [AZD2995], for which the figures for the “pIC50, inhibition of [3H]PIB binding” value (in data set [4]; at Aβ(1-42) amyloid fibrils) were 6.77 ± 0.02 and 6.69 ± 0.05, respectively. The IC50 is 170 nM in data set [4] (setting [6]) and 204 nM at Aβ(1-42) amyloid fibrils (setting [6]). In addition, the logD in data set [1] is reported as 1.3.
In the case of `[3H]C([3H])([3H])Nc1ccc(-c2nc3ccc(O)cc3s2)cc1` [[^3H]PIB], the “nonspecific binding and background, rank order” value in the data set on amyloid-β plaques was “highest”.
